The values that follow come from PubChem BioAssay.

Structures are written as SMILES. Unmarked numbers belong to inactive results. Records with an inconclusive call do not appear. Activity calls are given as the source filed them.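 How the source made its calls, unless noted: active means viability increase at or above a cutoff of the median across tested compounds plus 3 SD (cut at about 8.5% in these data, passing the limit was not always enough); inconclusive means some gains above the cutoff, reason not given; inactive means the rest.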

Experiment [1] can be described thus: S. cerevisiae growth inhibition in permissive medium (OD615), pilot counter-assay for S. cerevisiae lifespan shortening project, permissive growth control (AID 705;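 active means growth inhibition above 25% in both replicates, a cutoff set 3 SD above the mean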). Particulars: OD615, 24 h, at 10 µM, hits give high values. Put shortly:
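System – S. cerevisiae with engineered DeaD lifespan system · Buffer or medium – SC raffinose/galactose permissive medium · Schedule – cells pre-grown 4 h, then 24 h compound exposure, 30 °C humidified · Technique – culture turbidity as optical density at 615 nm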

A short description of experiment [2]: S. cerevisiae growth inhibition in restrictive medium, OD615, pilot screen, restrictive growth control, yeast lifespan reduction project (AID 706;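 active means growth inhibition above a set limit, 3 SD over mean compound inhibition, in both replicates, cut at about 43% in these data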;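 further: modified DeaD lifespan yeast strain shifted to restrictive glucose medium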). Particulars: OD615, 48 h, at 10 µM, hits give high values. Put shortly:
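Material: engineered S. cerevisiae DeaD strain / Medium: glucose-based CSMM-D restrictive medium / Compound: single dose of 10 µM compound final, 0.25% DMSO / Timing: 4 h pre-incubation, 48 h exposure at 30 °C / Technique: OD615 absorbance reading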

The nature of experiment [3]: doxorubicin toxicity protection in MRP-1 cells – H69AR cells, CellTiter-Glo, duplicate, MRP-1 activator project, pilot screen (AID 807).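 Further: compound pretreatment 18-22 h then 72 h combined with doxorubicin; 0% = doxorubicin alone and 100% = vehicle without doxorubicin.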 Particulars: H69AR viability with doxorubicin, CellTiter-Glo luminescence; at 10 µM; hits give high values. For orientation: In ATP-based viability assays light output follows the ATP content of the culture.
Experiment [4] in a line: viability of HCT116 without oncogenic beta-catenin – human colon tumor cells, pilot screen (AID 823;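 active means cell viability at or below a set limit in both duplicate runs, the limit being the all-compound median minus 4 SD, cut at about 23% in these data, passing the limit was not always enough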;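 further: 0% = wells killed by 20 µM Hyamine and 100% = untreated DMSO cell wells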). Particulars: HCT116 beta-catenin knockout viability, CellTiter-Glo, 60 h; at 10 µM; hits give low values.
The nature of experiment [5]: viability of PTEN-null HCT116 cells – cell-based, HCT116 clonal line, CellTiter-Glo, pilot screen (AID 824;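 active means viability at or below 27.92% in each of two runs, the all-compound median minus 4 SD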;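 further: 0% = 20 µM Hyamine control and 100% = vehicle cell control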). Particulars: HCT116 PTEN-deleted viability, 60 h, at 10 µM, hits give low values.
Experiment [6] in a line: RAM pathway blockade in budding yeast – dse1pr::URA3 reporter, 5-FOA selection, pilot screen (AID 869;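 active means inhibition over a set limit, the all-compound mean plus 3 SD, in both replicate runs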;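 further: 0% = DMSO wells with no growth and 100% = 10 µM 1-NA-PP1 with full growth; RAM network block rescues cells from 5-FOA so hits raise OD615 growth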). The note with it: S. cerevisiae dse1pr::URA3 5-FOA growth, OD615, 2 d; at 10 µM; hits give high values; strain carries analog-sensitive mutant Cbk1 kinase.
Experiment [7] in a line: RAM signaling pathway blockade in yeast – S. cerevisiae, Pdr1DBD-CYC8 efflux-inhibited sensitized strain, primary screen (AID 1298;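 active means RAM network inhibition above 8.4% in each of two replicates, 3 SD over the compound average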;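 further: 0% = DMSO untreated cells without growth and 100% = 10 µM 1-NA-PP1 full growth; higher means more yeast growth rescued from 5-FOA killing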). The note with it: S. cerevisiae cbk1-as DSE1-URA3 strain, 5-FOA growth OD615, 2 d; at 50 µM; hits give high values.

What is called viability is a read-out of living cells in per cent, often relative to untreated cells. In general, inhibition refers to the change of the read-out against control, counted positive when it falls. Consider `CCN(CC)C(=O)C1CCN(S(=O)(=O)c2ccc(C3CNC(=O)C3)cc2)CC1` (stereo unspecified), for which the growth inhibition in experiment [1] is 3.76%; in experiment [2], -0.015%. Besides, in experiment [3], the viability increase was 0.02%. Further, the viability in experiment [4] was 99.9%; in experiment [5], 106%. The inhibition in experiment [6] is 1.81%. In addition, the RAM network inhibition in experiment [7] was 2.47%.
For `COc1ccc(-c2nc(CNS(=O)(=O)c3cc(OC)ccc3OC)cs2)cc1`, the growth inhibition is 2.43% in experiment [1] and 5.36% in experiment [2]. In experiment [3], the viability increase is -1.76%. The results for the viability in experiment [4] and in experiment [5] were 92% and 89.7%, respectively. Moreover, the inhibition in experiment [6] was 0.53%. The RAM network inhibition in experiment [7] is 5.82%.
Consider `O=C(NCc1ccco1)C1CCCN(S(=O)(=O)c2cccc3cccnc23)C1` (stereo unspecified), for which the growth inhibition in experiment [1] is -10.6%; in experiment [2], -8.38%. Moreover, the viability increase in experiment [3] was -4.15%. Further, the viability in experiment [4] is 96.4%; in experiment [5], 94.4%. Further, in experiment [6], the inhibition is 0.595%. The RAM network inhibition in experiment [7] is 0.89%.
As to `Cc1c(C(=O)NCC2CCCO2)oc2ccc(S(=O)(=O)N3CCCCC3)cc12` (stereo unspecified), the growth inhibition is -15.5% in experiment [1] and -9.72% in experiment [2]. Moreover, in experiment [3], the viability increase was -0.95%. The viability in experiment [4] was 89.9%; in experiment [5], 92.1%. The inhibition in experiment [6] was 2.4%. In experiment [7], the RAM network inhibition is 1.2%.
Regarding `CCOC(=O)N1CCN(C(=O)c2ccccc2Oc2ccccc2)CC1`, the values for the growth inhibition in experiment [1] and in experiment [2] were -5.57% and 0.11%, respectively. For the same compound, the viability increase in experiment [3] is -1.94%. Besides, the values for the viability in experiment [4] and in experiment [5] were 91% and 93.3%, respectively. In addition, in experiment [6], the inhibition was -0.56%. For the same compound, in experiment [7], the RAM network inhibition was 0.52%.
In the case of `O=C(C1CCN(c2ncnc3c2sc2cccc(F)c23)CC1)N1CCOCC1`, the values for the growth inhibition in experiment [1] and in experiment [2] were 0.06% and 2.17%, respectively. In experiment [3], the viability increase is -6.73%. The viability in experiment [4] is 77.2%; in experiment [5] it was 76.8%. Moreover, the inhibition in experiment [6] was 3.08%. Moreover, the RAM network inhibition in experiment [7] was 1.81%.
Turning to `O=S(=O)(Nc1ccc2nc(C(F)(F)F)[nH]c2c1)c1ccccc1`, the growth inhibition in experiment [1] is -1.94%; in experiment [2], -0.635%. For the same compound, the viability increase in experiment [3] is 0.27%. In addition, the viability in experiment [4] was 85.5%; in experiment [5], 82%. Besides, the inhibition in experiment [6] is 0.97%. In addition, in experiment [7], the RAM network inhibition is 1.68%.
Regarding `COc1c(Cl)ccc(Cl)c1C(=O)OCC(=O)O`, the figures for the growth inhibition in experiment [1] and in experiment [2] were -7.06% and -27.7%, respectively. For the same compound, in experiment [3], the viability increase was -2.73%. In addition, the viability was 86% in experiment [4] and 86.9% in experiment [5]. In addition, in experiment [6], the inhibition is 1.39%. For the same compound, the RAM network inhibition in experiment [7] was 4.54%.
Regarding `COCC(C)N=Cc1c(O)[nH]c2ccccc12` (stereo unspecified), the figures for the growth inhibition in experiment [1] and in experiment [2] were 0.585% and 1.21%, respectively. The viability increase in experiment [3] was -2.38%. The viability was 92.1% in experiment [4] and 97.5% in experiment [5]. In experiment [6], the inhibition is 0.82%. Also, the RAM network inhibition in experiment [7] was -1.18%.
As for `CCOc1cccc(NC(=O)c2ccc(S(=O)(=O)N3CCCC3)cc2)c1`, the growth inhibition in experiment [1] was 0.65%; in experiment [2], -11.1%. In addition, the viability increase in experiment [3] is -2.68%. Further, the viability in experiment [4] is 87.5%; in experiment [5], 82.1%. Also, the inhibition in experiment [6] is 0.965%. Also, the RAM network inhibition in experiment [7] was -0.21%.
In the case of `CC1CCCC(C)N1CCCNC(=O)c1cc2c(=O)n(C)c3ccccc3c2n1C` (stereo unspecified), the growth inhibition is -11.5% in experiment [1] and -10.6% in experiment [2]. Further, in experiment [3], the viability increase was -6.03%. For the same compound, the viability in experiment [4] was 68.9%; in experiment [5], 71.5%. Besides, in experiment [6], the inhibition is -0.625%. In addition, in experiment [7], the RAM network inhibition is 2.26%.
On to `Cc1ccc(S(=O)(=O)N2CCN(Cc3ccccc3C(F)(F)F)CC2)cc1`, for which the growth inhibition was -12.5% in experiment [1] and -27.7% in experiment [2]. In experiment [3], the viability increase was -1.45%. The values for the viability in experiment [4] and in experiment [5] were 78% and 82.8%, respectively. Moreover, the inhibition in experiment [6] was 0.92%. In addition, in experiment [7], the RAM network inhibition was 3.06%.
Turning to `COc1ccc(C2/C(=C(/O)c3ccc(F)cc3)C(=O)C(=O)N2CCCN(C)C)cc1` (stereo unspecified), the growth inhibition in experiment [1] is -5.9%; in experiment [2], -4.55%. Besides, the viability increase in experiment [3] was -2.11%. Further, the results for the viability in experiment [4] and in experiment [5] were 104% and 98.1%, respectively. Besides, the inhibition in experiment [6] was 0.345%. Further, the RAM network inhibition in experiment [7] is 2.49%.
Turning to `CC(C)c1nnc(NC(=O)c2ccc(S(=O)(=O)N3CCOCC3)cc2)s1`, the growth inhibition in experiment [1] is -15%; in experiment [2], -24.1%. In addition, the viability increase in experiment [3] was -1%. For the same compound, the viability in experiment [4] was 104%; in experiment [5] it was 99.3%. In addition, the inhibition in experiment [6] is 2.56%. For the same compound, the RAM network inhibition in experiment [7] is 6.74%.
`CCn1c(SCC(=O)NCC2CCCO2)nc2c(c1=O)SC(C)C2` (stereo unspecified): the growth inhibition in experiment [1] was -2.03%; in experiment [2], -29.9%. Further, the viability increase in experiment [3] was -1.87%. Also, the viability in experiment [4] was 103%; in experiment [5] it was 98%. Besides, the inhibition in experiment [6] was 0.93%. In addition, the RAM network inhibition in experiment [7] is 2.66%.
On to `C=CCc1ccccc1OCC(O)CN1CCN(c2ccccc2OC)CC1` (stereo unspecified), for which the growth inhibition in experiment [1] is -21.5%; in experiment [2], -25%. Moreover, in experiment [3], the viability increase was -4.59%. The viability in experiment [4] was 56.3%; in experiment [5] it was 63.5%. In experiment [6], the inhibition was 1.39%. Besides, in experiment [7], the RAM network inhibition is 4.75%.
Take `Cc1ccc(-c2nnc3n2N=C(c2ccc(Br)cc2)CS3)cc1`: the growth inhibition in experiment [1] is 1.27%; in experiment [2] it was 15.8%. Further, the viability increase in experiment [3] was -2.58%. In addition, the viability is 102% in experiment [4] and 90.5% in experiment [5]. In addition, the inhibition in experiment [6] was 2.41%. In experiment [7], the RAM network inhibition was 4.62%.
On to `Cc1cc(C)n(-c2nc(NC(C)(C)C)nc(NC(C)(C)C)n2)n1`, for which the growth inhibition was -11.5% in experiment [1] and 11.4% in experiment [2]. Moreover, the viability increase in experiment [3] is -2.08%. For the same compound, the viability in experiment [4] is 8.58% (active); in experiment [5], 11.2% (active). In addition, the inhibition in experiment [6] is 2.85%. Also, the RAM network inhibition in experiment [7] is 5.62%.
